Assay results reported in ChEMBL document CHEMBL4130526, “Structure-Activity Relationship Study of Leucyl-3-epi-deoxynegamycin for Potent Premature Termination Codon Readthrough” (ACS Med Chem Lett, 2017).

Experiments:
Mus musculus [1] = species: Mus musculus; test: (§1) Mutation read through activity at premature termination codon TGA-containing mouse dystrophin gene exon 23 nucleotide sequence expressed in African green monkey COS7 cells assessed as ratio of luciferase activity to beta-galactosidase activity at 200 uM after 48 hrs by dual luciferase reporter gene assay relative to control; type: cell-based
In short: (§2)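 COS-7 cells carrying a dual-reporter plasmid (β-galactosidase and luciferase genes joined by a TGA-containing stop sequence). Compounds were tested at 200 μM; the dose-dependent series ran 10–200 μM. Activity is reported as a ratio relative to D-MEM control, as mean ± SD, n = 3.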

NHDF = test: Cytotoxicity against HDF assessed as reduction in cell viability at 200 uM after 48 hrs by WST1 assay; type: cell-based; details: human
COS-7 = test: Cytotoxicity against African green monkey COS7 cells assessed as reduction in cell viability at 200 uM after 48 hrs by WST1 assay; type: cell-based; details: chlorocebus aethiops, cos-7, 48 h
Mus musculus [2] = species: Mus musculus; test: as §1, with “activity” for “activity at 200 uM”; type: cell-based; in short: as §2
Mus musculus [3] = species: Mus musculus; test: as §1, with “TAG-containing” for “TGA-containing”; type: cell-based
Mus musculus [4] = species: Mus musculus; test: as §1, with “TAA-containing” for “TGA-containing”; type: cell-based
Mus musculus [5] = species: Mus musculus; test: as §1, with “control relative to in-frame control containing TGG” for “control”; type: cell-based
Liver carboxylesterase = target: T1, Liver carboxylesterase (Sus scrofa, UniProt Q29550); test: Prodrug conversion assessed as porcine liver esterase-mediated TCP-126 formation at 2 mM up to 6 hrs by RP-HPLC method; type: ADME; details: pig, isolated protein, 2000 µM, TDE = time-dependent effect
T1 sequence (Q29550 whole entry): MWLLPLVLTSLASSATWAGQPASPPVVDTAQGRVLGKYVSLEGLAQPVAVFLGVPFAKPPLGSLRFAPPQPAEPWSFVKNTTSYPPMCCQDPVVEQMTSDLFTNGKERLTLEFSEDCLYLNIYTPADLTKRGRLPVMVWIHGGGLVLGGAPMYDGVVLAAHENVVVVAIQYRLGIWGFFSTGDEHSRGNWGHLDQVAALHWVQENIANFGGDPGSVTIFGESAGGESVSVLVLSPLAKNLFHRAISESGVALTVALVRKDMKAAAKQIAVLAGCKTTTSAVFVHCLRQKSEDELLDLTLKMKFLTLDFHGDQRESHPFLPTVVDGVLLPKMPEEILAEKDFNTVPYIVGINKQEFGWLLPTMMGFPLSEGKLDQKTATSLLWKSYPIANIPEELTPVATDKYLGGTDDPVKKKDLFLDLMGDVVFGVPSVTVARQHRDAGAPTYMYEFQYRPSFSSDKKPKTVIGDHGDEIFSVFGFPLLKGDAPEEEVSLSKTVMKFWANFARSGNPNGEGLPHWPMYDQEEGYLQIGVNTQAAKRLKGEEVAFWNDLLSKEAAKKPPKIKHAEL
In short: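 Incubated with porcine liver esterase (110 units/mL) in 100 mM phosphate buffer, pH 7.4, at 37 °C. Reaction mixtures were analysed by RP-HPLC over time for conversion to the parent compound. The new metabolite peak was collected and identified by high-resolution MS.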

Mus musculus [6] = test: Mutation read through activity in READ mouse on C57/BL6 background expressing premature termination codon TGA-containing mouse dystrophin gene exon 23 nucleotide sequence gene exon 23 assessed as ratio of luciferase activity to beta-galactosidase activity at 1 mg/20g body weight, sc administered daily for 7 days measured post last dose by dual luciferase reporter gene assay relative to control; type: functional
In short: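 READ mice carry a dual reporter split by a PTC. Subcutaneous injection into the abdominal region at 1 mg in 0.2 mL saline per 20 g body weight, daily for 7 days. Negative control: saline. Positive control: arbekacin. Readthrough reported as mean ± SD.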

Mus musculus [7] = test: Acute toxicity in B10 mouse assessed reduction in body weight at 10 mg/day/20g body weight, sc for 14 days and measured on day 1; type: organism-based; details: in vivo, 336 h
In short: (§3)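 Single subcutaneous injection into the abdominal region of B10 mice at 10 mg day–1 20 g–1 body weight, given only once. Body weight tracked over 2 weeks. Treated group n = 4; saline-injected B10 mice (n = 3) served as controls.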

Mus musculus [8] = test: Acute toxicity in B10 mouse assessed as change in body weight at 10 mg/day/20g body weight, sc for 14 days and measured on 1 to 7 and 14 days; type: organism-based; details: in vivo, 336 h; in short: as §3
[9] = Stability in 100 mM phosphate buffer (pH 7.4) assessed as parent compound remaining at 200 uM measured after 6 hrs in absence of esterase by RP-HPLC and high-resolution mass spectrometry method

| SMILES | fold change (FC) (Mus musculus [1]) | Activity (NHDF) | Activity (COS-7) | also measured |
| --- | --- | --- | --- | --- |
| CC(C)C[C@H](N)C(=O)N[C@@H](CCCN)CC(=O)NN(C)CC(=O)OCc1ccccc1Br | 8.84 to 8.89 | Non-Toxic | Non-Toxic | Activity (Mus musculus [2]): Dose-dependent effect; fold change (FC) (Mus musculus [3]): 2.55; fold change (FC) (Mus musculus [4]): 1.22; Activity (Mus musculus [5]): 2.69%; Drug metabolism (Liver carboxylesterase): Tde; fold change (FC) (Mus musculus [6]): 1.59; Activity (Mus musculus [7]): Toxic; Activity (Mus musculus [8]): Non-Toxic; remaining at 6 h, 200 µM [9]: 99% |
| CN(CC(=O)O)NC(=O)C[C@H](CCCN)NC(=O)[C@@H](N)Cc1ccccc1 | 2.13 |  |  |  |
| COc1cccc(COC(=O)CN(C)NC(=O)C[C@H](CCCN)NC(=O)[C@@H](N)CC(C)C)c1 | 5.15 | Non-Toxic | Non-Toxic |  |
| CN[C@@H]1[C@@H](O)[C@@H](O[C@H]2[C@H](O)[C@@H](O[C@H]3O[C@H]([C@H](C)O)[C@@H](O)[C@H](O)[C@H]3N)[C@H](N)C[C@@H]2N)OC[C@]1(C)O | 7.2 | Non-Toxic | Non-Toxic |  |
| CC(C)C[C@H](N)C(=O)N[C@@H](CCCN)CC(=O)NN(C)CC(=O)OCc1cccc(Cl)c1 | 5.37 | Non-Toxic | Non-Toxic |  |
| CC(C)C[C@H](N)C(=O)N[C@@H](CCCN)CC(=O)NN(C)CC(=O)OCc1ccccc1 | 8.92 | Non-Toxic | Non-Toxic |  |
| CN(CC(=O)O)NC(=O)C[C@H](N)C[C@@H](O)CN | 1.54 |  |  |  |
| CN(CC(=O)O)NC(=O)C[C@H](CCCN)NC(=O)[C@@H](N)Cc1ccc(O)cc1 | 1.92 |  |  |  |
| CC(C)[C@H](N)C(=O)N[C@@H](CCCN)CC(=O)NN(C)CC(=O)O | 1.87 |  |  |  |
| CC(C)C[C@H](N)C(=O)N[C@@H](CCCN)CC(=O)NN(C)CC(=O)O | 2.25 to 2.72 | Non-Toxic | Non-Toxic | fold change (FC) (Mus musculus [3]): 1.3; fold change (FC) (Mus musculus [4]): 1.11 |
| CC(C)C[C@H](O)C(=O)N[C@@H](CCCN)CC(=O)NN(C)CC(=O)O | 1.33 |  |  |  |
| CC(C)C[C@@H](N)C(=O)N[C@@H](CCCN)CC(=O)NN(C)CC(=O)O | 1.3 |  |  |  |
| NCC[C@H](O)C(=O)N[C@@H]1C[C@H](N)[C@@H](O[C@H]2O[C@H](CN)CC[C@H]2N)[C@H](O)[C@H]1O[C@H]1O[C@H](CO)[C@@H](O)[C@H](N)[C@H]1O [ARBEKACIN] |  |  |  | fold change (FC) (Mus musculus [6]): 1.94 |
| CC(C)C[C@H](N)C(=O)N[C@@H](CCCN)CC(=O)NN(C)CC(=O)OCc1ccccc1[N+](=O)[O-] | 9.15 | Non-Toxic | Non-Toxic |  |
| CN(CC(=O)O)NC(=O)C[C@H](CCCN)NC(=O)CN | 2.1 |  |  |  |
